The values that follow come from ChEMBL document CHEMBL3102746, “Anticomplement monoterpenoid glucosides from the root bark of Paeonia suffruticosa” (J Nat Prod, 2014).

Active and inactive are the calls of the source. The calls are words filed in the database; no cut-off is given here. Where only a bound is given, the exact number is not on record here.

Type in all cases: functional, cell-based
Assay [1] can be described thus: Anticomplement activity in sheep erythrocytes assessed as concentration required for 50% hemolytic inhibition by classical pathway after 30 mins by spectrophotometry. As to conditions: Ovis aries; Erythrocyte. In outline:
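Sheep erythrocytes sensitized with rabbit anti-sheep erythrocyte antibodies in GVB2+. Test sample dilutions in GVB2+ preincubated with guinea pig serum (1:80) at 37 °C for 10 min, then EA added for 30 min at 37 °C. Supernatant OD read at 405 nm. Blank, 100% lysis and sample controls included. CH50 taken from mean of triplicates at each concentration. Heparin served as positive control.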

Assay [2] is described as follows: Anticomplement activity in New Zealand White rabbit erythrocytes assessed as concentration required for 50% hemolytic inhibition by alternative pathway after 30 mins. As to conditions: Oryctolagus cuniculus, Erythrocyte. In outline: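 Samples diluted in GVB-Mg-EGTA and preincubated with 1:10 normal human serum at 37 °C for 10 min. Rabbit erythrocytes (3.0 × 10^8 cells/mL) then added for 30 min at 37 °C. Lysis read as supernatant OD at 405 nm. AP50 expressed as 50% inhibitory concentration. Heparin served as positive control.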

Assay [3] in a line: Anticomplement activity in sheep erythrocytes in C5-depleted serum assessed as hemolysis by classical pathway at 1.09 mM after 30 mins compound treated in normal human serum. The conditions noted are these: Ovis aries, Erythrocyte.
Assay [4] can be described thus: Anticomplement activity in sheep erythrocytes in C9-depleted serum assessed as hemolysis by classical pathway at 1.09 mM after 30 mins compound treated in normal human serum. The conditions noted are these: Ovis aries, Erythrocyte.
A short description of assay [5]: Anticomplement activity in sheep erythrocytes in C4-depleted serum assessed as hemolysis by classical pathway at 1.09 mM after 30 mins compound treated in normal human serum. As to conditions: Ovis aries, Erythrocyte.
Assay [6] in a line: Anticomplement activity in sheep erythrocytes in C2-depleted serum assessed as hemolysis by classical pathway at 1.09 mM after 30 mins compound treated in normal human serum. As to conditions: Ovis aries, Erythrocyte.
Assay [7] can be described thus: Anticomplement activity in sheep erythrocytes in C1q-depleted serum assessed as hemolysis by classical pathway at 1.09 mM after 30 mins compound treated in normal human serum. The conditions noted are these: Ovis aries, Erythrocyte.
A short description of assay [8]: Anticomplement activity in sheep erythrocytes in C3-depleted serum assessed as hemolysis by classical pathway at 1.09 mM after 30 mins compound treated in normal human serum. The conditions noted are these: Ovis aries, Erythrocyte.
Assay [9] can be described thus: Anticomplement activity in sheep erythrocytes in C3-depleted serum assessed as inhibition of hemolysis by classical pathway at 0.54 mM after 30 mins compound treated in normal human serum. As to conditions: Ovis aries, Erythrocyte.
Assay [10] is described as follows: Anticomplement activity in sheep erythrocytes in C1q-depleted serum assessed as inhibition of hemolysis by classical pathway at 0.54 mM after 30 mins compound treated in normal human serum. As to conditions: Ovis aries, Erythrocyte.
Assay [11] can be described thus: Anticomplement activity in sheep erythrocytes in C9-depleted serum assessed as inhibition of hemolysis by classical pathway at 0.54 mM after 30 mins compound treated in normal human serum. As to conditions: Ovis aries, Erythrocyte.
The nature of assay [12]: Anticomplement activity in sheep erythrocytes in C5-depleted serum assessed as inhibition of hemolysis by classical pathway at 0.54 mM after 30 mins compound treated in normal human serum. As to conditions: Ovis aries, Erythrocyte.
Assay [13] in a line: Anticomplement activity in sheep erythrocytes in C3-depleted serum assessed as inhibition of hemolysis by classical pathway at 0.45 mM after 30 mins compound treated in normal human serum. As to conditions: Ovis aries, Erythrocyte.
Assay [14] in a line: Anticomplement activity in sheep erythrocytes in C9-depleted serum assessed as inhibition of hemolysis by classical pathway at 0.45 mM after 30 mins compound treated in normal human serum. As to conditions: Ovis aries, Erythrocyte.
Assay [15] is described as follows: Anticomplement activity in sheep erythrocytes in C5-depleted serum assessed as inhibition of hemolysis by classical pathway at 0.45 mM after 30 mins compound treated in normal human serum. The conditions noted are these: Ovis aries, Erythrocyte.
Assay [16] in a line: Anticomplement activity in sheep erythrocytes in C1q-depleted serum assessed as inhibition of hemolysis by classical pathway at 0.45 mM after 30 mins compound treated in normal human serum. As to conditions: Ovis aries, Erythrocyte.

Turning to `C[C@@]12C[C@@]3(O)O[C@@H](O1)[C@]1(COC(=O)c4ccccc4)[C@@H]3C[C@]12O[C@@H]1O[C@H](COC(=O)c2ccc(O)cc2)[C@@H](O)[C@H](O)[C@H]1O`, the INH in assay [1] was determined as 0.52 mM.
For the compound `CO[C@]12C[C@]3(C)OC(O1)[C@]1(COC(=O)c4ccccc4)[C@@H]2C[C@@]31O[C@@H]1O[C@H](COC(=O)c2ccccc2)[C@@H](O)[C@H](O)[C@H]1O`, the inhibition result in [1] and in assay [2] was “inactive” in each case.
Turning to `C[C@@]12C[C@@]3(O)OC(O1)[C@]1(COC(=O)c4ccc(O)cc4)[C@@H]3C[C@@]21O[C@@H]1O[C@H](COC(=O)c2ccccc2)[C@@H](O[C@@H]2O[C@H](CO)[C@@H](O)[C@H](O)[C@H]2O)[C@H](O)[C@H]1O`, in assay [1], the INH was 0.33 mM. Also, the Activity was less than 10% in assay [3]; less than 10% in assay [4]; 89.3% in assay [5]; 80.1% in assay [6]; less than 10% in [7]; less than 10% in [8]. In addition, in assay [2], the AP50 was 0.43 mM.
As to `COc1ccc(C(=O)OC[C@@]23[C@@H](OC)O[C@@]4(C)CC(=O)[C@H]2C[C@]34O[C@@H]2O[C@H](COC(=O)c3ccccc3)[C@@H](O)[C@H](O)[C@H]2O)cc1`, the inhibition entry in assay [1] and in [2] was “inactive” in each case.
On to `COc1ccc(C(=O)OC[C@]23[C@H]4O[C@]5(O)C[C@](C)(O4)[C@@]2(O[C@@H]2O[C@H](CO)[C@@H](O)[C@H](O)[C@H]2O)C[C@H]35)cc1`, for which, in assay [1], the INH worked out at 2.67 mM. In addition, the AP50 in assay [2] was determined as 3.67 mM.
`C[C@@]12C[C@@]3(O)O[C@@H](O1)[C@]1(COC(=O)c4ccccc4)[C@@H]3C[C@]12O[C@@H]1O[C@H](COC(=O)c2cc(O)c(O)c(O)c2)[C@@H](O)[C@H](O)[C@H]1O`: the INH in [1] came out at 0.21 mM. Further, the inhibition entry in [9], in assay [10] and in assay [12] was “Active” throughout. In addition, in [11], the inhibition entry is “inactive”. Moreover, the AP50 in [2] stood at 0.32 mM.
`COc1cc(C(=O)OC[C@H]2O[C@@H](O[C@@]34C[C@H]5[C@@]3(CO)[C@H]3O[C@]5(O)C[C@]4(C)O3)[C@H](O)[C@@H](O)[C@@H]2O)ccc1O`: in assay [1], the INH worked out at 0.89 mM. The AP50 in assay [2] stood at 1.12 mM.
On to `CO[C@H]1O[C@@]2(C)CC(=O)[C@H]3C[C@]2(O[C@@H]2O[C@H](COC(=O)c4ccccc4)[C@@H](O)[C@H](O)[C@H]2O)[C@]13COC(=O)c1ccccc1`, for which the inhibition entry in assay [1] and in assay [2] was “inactive” in each case.
As to `COc1cc(C(=O)OC[C@H]2O[C@@H](O[C@@]34C[C@H]5[C@@]3(COC(=O)c3ccccc3)[C@H]3O[C@]5(O)C[C@]4(C)O3)[C@H](O)[C@@H](O)[C@@H]2O)ccc1O`, the INH in [1] was found to be 2.02 mM.
On to `COc1ccc(C(=O)OC[C@H]2O[C@@H](O[C@]34C[C@@H]5[C@@]6(O)C[C@]3(C)OC(O6)[C@]54COC(=O)c3ccc(O)cc3)[C@H](O)[C@@H](O)[C@@H]2O)cc1`, for which the INH in assay [1] was 0.41 mM. Moreover, the AP50 in assay [2] worked out at 0.97 mM.
On to `COc1ccc(C(=O)OC[C@]23C4O[C@]5(OC)C[C@](C)(O4)[C@]2(O[C@@H]2O[C@H](COC(=O)c4ccccc4)[C@@H](O)[C@H](O)[C@H]2O)C[C@H]53)cc1`, for which the inhibition result in [1] and in assay [2] was “inactive” each time.
`C[C@@]12C[C@@]3(O)O[C@@H](O1)[C@]1(COC(=O)c4ccc(O)cc4)[C@H]3C[C@@]12O[C@@H]1O[C@H](COC(=O)c2ccc(O)cc2)[C@@H](O)[C@H](O)[C@H]1O`: the INH in [1] amounted to 0.34 mM. For the same compound, the AP50 in assay [2] turned out to be 0.67 mM.
As to `COc1ccc(C(=O)OC[C@]23C4O[C@]5(O)C[C@](C)(O4)[C@]2(O[C@@H]2O[C@H](COC(=O)c4ccccc4)[C@@H](O)[C@H](O)[C@H]2O)C[C@H]53)cc1`, the INH in assay [1] turned out to be 1.29 mM. Also, in assay [2], the AP50 amounted to 1.6 mM.
As to `C[C@@]12C[C@@]3(O)O[C@@H](O1)[C@]1(COC(=O)c4ccccc4)[C@H]3C[C@@]12O[C@@H]1O[C@H](COC(=O)c2ccccc2)[C@@H](O[C@@H]2O[C@H](CO)[C@@H](O)[C@H](O)[C@H]2O)[C@H](O)[C@H]1O`, the INH in assay [1] was 2.29 mM. Also, the inhibition entry in assay [2] is “inactive”.
In the case of `C[C@@]12C[C@@]3(O)O[C@@H](O1)[C@]1(COC(=O)c4ccc(O)cc4)[C@H]3C[C@@]12O[C@@H]1O[C@H](COC(=O)c2cc(O)c(O)c(O)c2)[C@@H](O)[C@H](O)[C@H]1O`, the inhibition result in [13], in [15] and in assay [16] was “Active” in each case. For the same compound, the INH in assay [1] came out at 0.14 mM. Further, the inhibition entry in assay [14] is “inactive”. Also, the AP50 in [2] was 0.25 mM.
As to `COc1ccc(C(=O)OC[C@H]2O[C@@H](O[C@]34C[C@@H]5C(=O)C[C@]3(C)O[C@H](OC)[C@]54COC(=O)c3ccccc3)[C@H](O)[C@@H](O)[C@@H]2O)cc1`, the inhibition result in [1] and in assay [2] was “inactive” each time.
Consider `CO[C@@H]1O[C@@]2(C)CC(=O)[C@H]3C[C@]2(O[C@@H]2O[C@H](COC(=O)c4ccccc4)[C@@H](O)[C@H](O)[C@H]2O)[C@]13COC(=O)c1ccccc1`, for which the inhibition result in [1] and in assay [2] was “inactive” throughout.
On to `CO[C@H]1O[C@@]2(C)CC(=O)[C@@H]3C[C@@]2(O[C@@H]2O[C@H](CO)[C@@H](O)[C@H](O)[C@H]2O)[C@]13COC(=O)c1ccc(O)cc1`, for which the inhibition result in assay [1] and in [2] was “inactive” throughout.
In the case of `COc1ccc(C(=O)OC[C@H]2O[C@@H](O[C@]34C[C@@H]5[C@@]6(O)C[C@]3(C)OC(O6)[C@]54COC(=O)c3ccccc3)[C@H](O)[C@@H](O)[C@@H]2O)cc1`, the INH in assay [1] came to 2.36 mM. Besides, in assay [2], the AP50 was 2.82 mM.
With `CO[C@]12C[C@]3(C)O[C@H](O1)[C@]1(COC(=O)c4ccc(O)cc4)[C@H]2C[C@@]13O[C@@H]1O[C@H](CO)[C@@H](O)[C@H](O)[C@H]1O`, the inhibition entry in assay [1] and in assay [2] was “inactive” throughout.
As for `C[C@@]12C[C@@]3(O)OC(O1)[C@]1(COC(=O)c4ccc(O)cc4)[C@@H]3C[C@@]21O[C@@H]1O[C@H](COC(=O)c2ccccc2)[C@@H](O)[C@H](O)[C@H]1O`, the INH in assay [1] was 0.58 mM. Moreover, the AP50 in assay [2] turned out to be 0.85 mM.
Take `C[C@@]12C[C@@]3(O)O[C@@H](O1)[C@]1(COC(=O)c4ccc(O)cc4)[C@@H]3C[C@]12O[C@@H]1O[C@H](CO)[C@@H](O)[C@H](O)[C@H]1O`: in assay [1], the INH came to 2.28 mM. Also, the AP50 in assay [2] is 3.29 mM.
